The record followed here is paper PMC10759174 (RSC Advances, 2024).

For one test, the target named is T1, human recombinant COX-2 (Homo sapiens, UniProt P35354).
T1 sequence (P35354 18-604): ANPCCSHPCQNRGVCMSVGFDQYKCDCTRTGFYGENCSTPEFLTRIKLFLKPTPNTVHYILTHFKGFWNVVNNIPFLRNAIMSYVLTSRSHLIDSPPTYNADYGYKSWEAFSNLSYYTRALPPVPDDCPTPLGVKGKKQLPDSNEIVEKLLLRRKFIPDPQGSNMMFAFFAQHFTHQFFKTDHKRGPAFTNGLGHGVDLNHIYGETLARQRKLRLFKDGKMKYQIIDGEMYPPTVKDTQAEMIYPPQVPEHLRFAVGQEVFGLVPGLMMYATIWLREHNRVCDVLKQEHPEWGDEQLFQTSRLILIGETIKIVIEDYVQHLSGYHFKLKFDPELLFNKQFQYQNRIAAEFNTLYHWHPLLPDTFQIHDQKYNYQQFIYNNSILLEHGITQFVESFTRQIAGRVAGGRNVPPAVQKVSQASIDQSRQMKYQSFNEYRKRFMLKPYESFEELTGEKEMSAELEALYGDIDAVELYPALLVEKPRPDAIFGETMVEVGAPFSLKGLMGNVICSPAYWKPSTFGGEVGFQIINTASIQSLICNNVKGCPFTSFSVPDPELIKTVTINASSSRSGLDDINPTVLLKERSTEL
Description: COX-2 inhibitor screening assay kit. Type of test: biochemical. Conditions: for IC50 COX-1/COX-2 (in vitro COX-2 selectivity index): IC50 of COX-1/COX-2.

The target of a further test is T2, ovine COX-1 (Ovis aries, UniProt P05979).
T2 sequence (P05979 25-600): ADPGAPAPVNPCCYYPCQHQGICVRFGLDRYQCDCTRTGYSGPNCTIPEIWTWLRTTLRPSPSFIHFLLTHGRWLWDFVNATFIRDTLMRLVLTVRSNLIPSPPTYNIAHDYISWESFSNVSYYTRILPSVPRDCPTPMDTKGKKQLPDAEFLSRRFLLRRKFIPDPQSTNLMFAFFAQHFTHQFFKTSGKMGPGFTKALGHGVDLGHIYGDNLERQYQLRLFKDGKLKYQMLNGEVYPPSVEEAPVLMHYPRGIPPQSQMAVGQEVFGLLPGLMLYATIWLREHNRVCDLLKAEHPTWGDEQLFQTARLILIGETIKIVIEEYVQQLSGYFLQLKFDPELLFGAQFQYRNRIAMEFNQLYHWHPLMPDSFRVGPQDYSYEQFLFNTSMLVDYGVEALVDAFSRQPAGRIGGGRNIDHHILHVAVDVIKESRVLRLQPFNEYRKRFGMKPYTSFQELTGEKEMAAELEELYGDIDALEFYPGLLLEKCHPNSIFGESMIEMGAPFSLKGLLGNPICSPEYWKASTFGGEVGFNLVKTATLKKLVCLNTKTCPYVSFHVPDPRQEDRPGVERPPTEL
As to the kind of experiment: COX-1 inhibitor screening assay kit. Type of test: biochemical.

The nature of test [1]: DPPH free radical scavenging assay. The following applies: at a concentration of 1000 μg mL^−1. The essentials:
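DPPH 0.1 mM in ethanol, 1 mL, added to 3 mL of test compound solution in ethanol at 1000 μg mL−1. The mixture was shaken vigorously, left 30 min at room temperature, and absorbance read at 517 nm. Ascorbic acid served as reference, run in triplicate. % scavenging = (A0 − A1)/A0 × 100, where A0 is control-reaction absorbance and A1 is absorbance with sample.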
A general note: Loss of DPPH colour is used to gauge radical scavenging.

As for `Cc1cc(-c2ccccc2)c2c(n1)C1(CCCCC1)NC2=O` [Compound 17, 2′-Methyl-4′-phenylspiro[cyclohexane-1,7′-pyrrolo[3,4-b]pyridin]-5′(6′H)-one], on human recombinant COX-2, the IC50 is 0.099 µM and the “IC50 COX-1/COX-2 (in vitro COX-2 selectivity index)” value worked out at 80.81 µM. The IC50 against ovine COX-1 was determined as 8 µM.

As to `O=C1NC2(CCCCC2)c2nc3c(c(-c4ccccc4)c21)CCCC3` [Compound 11, 9′-Phenyl-5′,6′,7′,8′-tetrahydrospiro[cyclohexane-1,3′-pyrrolo[3,4-b]quinolin]-1′(2′H)-one], at human recombinant COX-2, the IC50 was 0.06 µM and the “IC50 COX-1/COX-2 (in vitro COX-2 selectivity index)” value came out at 175.00 µM. In addition, half-maximal inhibition against ovine COX-1 (IC50) required 10.5 µM. Also, in test [1] (listed as Comp. 11), the DPPH scavenging% is reported as 86.1%.

For `NC1=NC(=S)NC12CCCCC2` [Compound 4, 4-Amino-1,3-diazaspiro[4.5]dec-3-ene-2-thione], on human recombinant COX-2, the IC50 is 0.135 µM and the “IC50 COX-1/COX-2 (in vitro COX-2 selectivity index)” value is 55.56 µM. The same compound yielded an IC50 on ovine COX-1 of 7.5 µM. This compound registered a DPPH scavenging% in test [1] (listed as Comp. 4) of 61.1%.

Regarding `O=C1CCC(=O)C2(CCCCC2)N1` [Compound 6, 1-Azaspiro[5.5]undecane-2,5-dione], at human recombinant COX-2, the IC50 was 0.089 µM and the “IC50 COX-1/COX-2 (in vitro COX-2 selectivity index)” value came to 129.21 µM. This compound returned an IC50 on ovine COX-1 of 11.5 µM. Also, in test [1], the DPPH scavenging% worked out at 74.4%.

For the compound `O=C1NC2(CCCCC2)c2[nH]c(=S)nc(-c3ccccc3)c21` [Compound 14, 4′-Phenyl-2′-thioxo-1′,2′-dihydrospiro[cyclohexane-1,7′-pyrrolo[3,4-d]pyrimidin]-5′(6′H)-one], the IC50 at human recombinant COX-2 turned out to be 0.08 µM; against ovine COX-1, 6 µM. Further, the “IC50 COX-1/COX-2 (in vitro COX-2 selectivity index)” value at human recombinant COX-2 stood at 75.00 µM. The DPPH scavenging% in test [1] turned out to be 66.5%.

In turn, `O=C1O[C@H]([C@@H](O)CO)C(O)=C1O` [Ascorbic acid, ascorbic acid, reference compound] had a DPPH scavenging% in test [1] of 97%.

Broadly, the IC50 is the concentration that gives 50% inhibition.
